Most compounds without a hit are left out; they make up all but 1.5% or so of the library.
CCR6 antag: CCR6 (human) receptor antagonism. P51684. CHO-K1 CCR6 PathHunter beta-arrestin, luminescence, CCL20-stimulated. inhibition, % at 20 µM. actives 0.49% (n = 340,000);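 active means compounds whose inhibition of the agonist-driven luminescence signal at 20 µM reaches about 50%, limit read from the data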;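 further: cells stimulated with CCL20 at 14 nM final; plate controls were DMSO with CCL20 for no effect and DMSO without agonist for full effect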
EBI2 block: antagonists of human EBI2 receptor; EBI2 beta-arrestin recruitment, luminescence, 7a,25-OHC stimulated; inhibition, % at 5 µM; actives 0.81% (n = 360,000); AID 651636; in the data active means inhibition above about 38%;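 further: enzyme fragment complementation signal reports receptor beta-arrestin coupling in cells; 0% = agonist plus DMSO wells and 100% = wells without agonist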
APJ agonist: activates the human apelin receptor APJ; P35414; CHO-K1 APJ PathHunter beta-arrestin, luminescence; 0% DMSO wells, 100% apelin; activation, % at 20 µM; actives 0.11% (n = 330,000);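 active means activation more than six SD over the plate average, tested at 20 µM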;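 further: 0% = DMSO alone and 100% = apelin-13 at 10 nM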
Target sequence (P35414 whole entry, looked up): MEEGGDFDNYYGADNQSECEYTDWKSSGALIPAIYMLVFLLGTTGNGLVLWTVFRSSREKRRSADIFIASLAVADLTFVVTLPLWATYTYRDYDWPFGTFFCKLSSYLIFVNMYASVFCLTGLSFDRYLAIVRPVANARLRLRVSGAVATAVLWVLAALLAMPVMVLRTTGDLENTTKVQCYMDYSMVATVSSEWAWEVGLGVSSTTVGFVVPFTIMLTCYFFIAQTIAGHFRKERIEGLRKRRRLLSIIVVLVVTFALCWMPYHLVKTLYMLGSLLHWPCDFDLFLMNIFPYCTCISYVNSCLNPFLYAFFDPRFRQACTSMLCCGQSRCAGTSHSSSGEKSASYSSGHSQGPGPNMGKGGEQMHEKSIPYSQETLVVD
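Assay system – PathHunter CHO-K1 APJ (AGTRL-1) beta-arrestin reporter cells · Compound – one dose, 20 µM compound, 1% DMSO · Timing – compound 90 min 25 °C, reagent 1 h · Measured by – luminescence from split beta-galactosidase complementation, Galacton Star/Emerald II substrate · Measure – beta-arrestin recruitment to APJ as agonist activity, luminescent signal · Benchmarks – DMSO vs Apelin-13 10 nM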
CXCR6 block: blocks human CXCR6 beta-arrestin recruitment | CHO-K1 PathHunter CXCR6 beta-arrestin, luminescence | inhibition, % at 20 µM | O00574 | actives 0.36% (n = 360,000); in the data active means inhibition above about 34%, passing the limit was not always enough;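 further: antagonist mode with CXCL16 agonist at 10 nM final; 0% = 10 nM CXCL16 with DMSO and 100% = unstimulated wells without agonist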
Target sequence (O00574 whole entry, looked up): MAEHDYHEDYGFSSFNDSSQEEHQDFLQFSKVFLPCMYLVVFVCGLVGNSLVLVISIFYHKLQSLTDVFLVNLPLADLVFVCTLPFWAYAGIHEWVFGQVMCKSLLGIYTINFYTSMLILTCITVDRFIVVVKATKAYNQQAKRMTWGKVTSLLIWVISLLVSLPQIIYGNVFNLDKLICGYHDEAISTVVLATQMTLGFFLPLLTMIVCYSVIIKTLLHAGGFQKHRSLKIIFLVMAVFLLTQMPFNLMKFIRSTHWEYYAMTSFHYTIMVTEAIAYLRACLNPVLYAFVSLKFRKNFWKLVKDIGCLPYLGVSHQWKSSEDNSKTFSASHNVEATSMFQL
APJ antagonist: antagonists of human APJ apelin receptor; P35414; AID 2521; actives 0.32% (n = 330,000); inhibition, % at 20 µM; CHO-K1 APJ beta-arrestin complementation, luminescence;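 active means inhibition above about 40% at 20 µM, limit read from the data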;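 further: cells challenged with 10 nM apelin-13 agonist together with compound; plate controls were apelin-13 plus DMSO wells for no effect and DMSO wells lacking apelin-13 for full effect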
EBI2 conf: confirmation of human EBI2 receptor antagonists. EBI2 beta-arrestin luminescence, 7a,25-OHC antagonism. shares compounds with EBI2 block. inhibition, % at 5 µM. actives 29% (n = 2,400). AID 651997;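 active means inhibition of at least 50%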
EBI2 agonist: activates EBI2, counter-screen for EBI2 antagonists; shares compounds with EBI2 block; EBI2-expressing cells, agonist mode, luminescence, 60 min; 0% vehicle, 100% 7α,25-dihydroxycholesterol control; activation, % at 5 µM; 2,400 tested, under 10 active; AID 652000;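 active means activation of at least 50%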
bGal cs: counter-screen for EBI2 antagonists: E. coli beta-galactosidase inhibition | shares compounds with EBI2 block | purified beta-galactosidase, luminescent Galacton Star, 15 min | inhibition, % at 5 µM | actives 1% (n = 2,400);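 active means replicate-average signal at least 3 plate SD below neutral wells, shown as high inhibition, flagging enzyme-inhibiting false positives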;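 further: 0% = DMSO wells with enzyme and 100% = wells lacking enzyme; higher means stronger loss of beta-gal luminescence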
Active calls of the source: *; . = not tested or not shown; ! = a repeat was not active.

SMILES | CCR6 antag | EBI2 block | APJ agonist | CXCR6 block | APJ antagonist | EBI2 conf | EBI2 agonist | bGal cs
O=C(O)CCN1C(=O)/C(=C2\C(=O)N(Cc3ccccc3Cl)c3ccccc32)SC1=S | . | 0.1 | 0.0 | 15.9 | -3.6 | . | . | .
CC(C)C(C(=O)NC1CCCC1)N1CCC(O)(c2ccc(Cl)cc2)CC1 (centres undefined) | . | -2.0 | . | . | . | . | . | .
CCOC(=O)N1CCN(C(=O)c2cc3ccc(OC)cc3[nH]2)CC1 | 4.0 | 59.4* | -5.0 | -7.6 | -3.1 | 24.3 | 0.2 | 7.0
Cc1onc(-c2c(Cl)cccc2Cl)c1C(=O)Nc1ccc(C(N)=O)cc1 | 3.3 | 8.1 | 1.0 | -1.2 | 12.6 | . | . | .
Cc1nc(SCc2nc3ccc(Cl)cc3[nH]2)c2oc3ccccc3c2n1 | 5.5 | 16.8 | -2.6 | 1.8 | 9.1 | . | . | .
CN(C1CCCCC1)S(=O)(=O)c1ccc2c(c1)CCC(=O)N2 | -0.6 | 4.5 | -6.1 | -7.2 | -0.9 | . | . | .
O=C(NCc1cccs1)C(=O)NCC(c1ccco1)N1CCN(c2ccccc2F)CC1 (centres undefined) | 13.5 | 52.1* | -3.3 | -7.7 | 8.3 | 21.9 | 1.6 | 4.3
NS(=O)(=O)c1ccc(CCNC(=O)CN2C(=O)COc3ccc(S(=O)(=O)N4CCCC4)cc32)cc1 | 5.7 | -6.7 | -2.2 | 0.7 | 14.1 | . | . | .
Cc1ccc(OCC(=O)N2CCN(C(=O)c3ccco3)CC2)cc1 | 10.1 | 52.2* | -4.3 | 4.4 | -14.4 | 23.2 | 3.0 | 7.0
CCOC(=O)c1c2ccc(OCC(=O)N/N=C/c3ccc(C)cc3)cc2n2ccccc12 | -1.0 | 47.7* | 5.3 | -23.5 | -68.4 | 37.9 | 0.9 | 7.9
COc1ccc(NC(=S)Nc2ccccc2)cc1 | 6.6 | 38.6*! | -1.7 | 3.3 | 12.5 | 9.4 | 2.8 | 7.1
COCCn1c(N)c(Sc2ccc(Cl)cc2)c(=O)[nH]c1=O | -2.5 | -5.3 | 1.3 | 3.9 | -3.0 | . | . | .
O=C(c1cc(-c2ccccc2)on1)N1CCN(Cc2ccc3c(c2)OCO3)CC1 | 4.7 | 49.6* | 0.8 | -3.5 | 15.0 | 6.8 | 1.2 | 3.6
COc1ccccc1N1CCN(C(=S)NC(=O)/C=C/c2ccc(F)cc2)CC1 | 14.2 | 53.7* | -4.7 | 5.3 | 4.4 | 35.2 | -0.5 | 8.7
Cc1cc(SCC(=O)N/N=C/c2cccnc2)nc2c(C)cccc12 | -0.5 | 65.1* | -2.8 | -12.2 | 11.2 | 23.2 | 0.8 | 7.1
CCOc1ccc(/C=C2\SC(=S)N(Nc3ccccc3)C2=O)cc1OC | 0.5 | 5.7 | -1.7 | 4.9 | -0.2 | . | . | .
CCCc1cc(C(=O)NNC(=S)NC2CCCCC2)cs1 | 8.8 | 3.7 | -0.8 | 6.6 | 13.9 | . | . | .
COc1ccc(C(=O)/C=C/c2ccc(F)cc2)c(OC(=O)c2ccc([N+](=O)[O-])cc2)c1 | 6.2 | 53.9* | -4.5 | 9.7 | 7.3 | 26.2 | -0.4 | 8.4
CC(C)N(C)C1CCN(C(=O)Nc2ccc(Cl)cc2)CC1 | -14.0 | -26.1 | -3.7 | -0.4 | -6.5 | . | . | .
Cc1ccc(C(=O)COC(=O)c2ccc3c(c2)C(=O)N(c2cccc4ncccc24)C3=O)cc1C | 11.4 | 47.9* | 2.3 | 4.2 | -0.3 | 1.2 | -1.6 | -8.6
COc1cc(NC(=O)COC(=O)CC(NC(C)=O)c2ccccc2)cc(OC)c1 (centres undefined) | 15.4 | -0.4 | 1.7 | 7.0 | 10.5 | . | . | .
Cc1cc(Cl)c2oc(C(=O)N3CCOCC3)c(C)c2c1 | . | -3.4 | . | 9.5 | . | . | . | .
CC(C)C[C@@H](CN=[N+]=[N-])N1CCN(C)CCC1=O | 13.2 | 6.8 | -4.6 | -1.4 | 6.8 | . | . | .
O=C(c1nc2ccc(Cl)cn2c1CNCC[C@@H]1C[C@@H]2C=C[C@H]1C2)N1CCCCCCC1 | 3.5 | 60.9* | -3.6 | -5.8 | 8.7 | 42.4 | -0.3 | 1.8
O=C(Nc1cccc2ccccc12)NC(Cc1ccccc1)C(=O)O (centres undefined) | 2.6 | 10.2 | -4.0 | -3.0 | 19.2 | . | . | .
SMILES | CCR6 antag | EBI2 block | APJ agonist | CXCR6 block | APJ antagonist | EBI2 conf | EBI2 agonist | bGal cs
COc1ccc(C(=O)COC(=O)Cc2n[nH]c(=O)c3ccccc23)c(OC)c1 | 24.4 | 6.0 | 0.3 | 1.6 | -26.1 | . | . | .
Cn1cccc1Cc1nnc(SCC(=O)N2CCCC2)n1CCc1ccccc1 | 6.6 | 5.8 | -2.8 | -2.7 | -75.1 | . | . | .
COc1ccc(N2C(=O)CC(Sc3n[nH]c(-c4cccc(C)c4)n3)C2=O)cc1 (centres undefined) | 4.1 | 5.7 | -1.5 | -1.4 | 4.3 | . | . | .
O=C(NCCN1C(=O)S/C(=C\c2ccc(Cl)cc2)C1=O)c1ccc(F)c(S(=O)(=O)N2CCOCC2)c1 | -5.0 | 66.9* | 0.2 | 0.5 | -8.3 | 47.9 | 2.1 | -1.0
COc1ccc(C(=O)N2CCN(S(=O)(=O)c3ccc(C)cc3C)CC2)cc1OC | -0.8 | 47.9* | 0.6 | -2.9 | 13.4 | 51.3* | 1.9 | 7.2
COc1ccccc1C(=O)N1CCN(C(=O)c2oc3c(C)c(C)ccc3c2C)CC1 | . | 51.3* | . | -16.4 | . | 43.3 | 0.1 | -20.0
CC(Sc1nc2cc([N+](=O)[O-])ccc2n1-c1ccc(F)cc1)C(=O)NCc1ccc2c(c1)OCO2 (centres undefined) | 28.9 | 54.2* | 0.3 | 24.2 | 15.5 | 32.5 | -1.6 | 8.9
S=C(N/N=C/c1ccccc1Cl)Nc1ccccc1 | 32.0 | 43.1* | -3.3 | 12.4 | 33.0 | 37.5 | 0.8 | 4.1
Cc1ccc(CNC(=O)C2CCN(S(=O)(=O)N3CCC4(CC3)OCCO4)CC2)cc1 | 14.0 | 45.2* | -0.2 | -4.5 | -3.2 | 14.9 | -0.4 | -8.7
Cc1cc(OC(=O)c2ccccc2C(F)(F)F)c([N+](=O)[O-])c(=O)[nH]1 | 3.5 | -5.0 | -3.6 | 16.0 | 10.7 | . | . | .
C=C(C)c1cccc(C(C)(C)NC(=O)Nc2ccc(OC)cc2)c1 | -4.9 | -0.4 | -1.6 | 6.7 | -2.6 | . | . | .
Cc1cccc2sc(N(CCCN(C)C)C(=O)c3ccc(S(=O)(=O)N4CCc5ccccc5C4)cc3)nc12 | -4.8 | -4.4 | 20.6 | 4.7 | -4.7 | . | . | .
CCOC(=O)N1CCN(S(=O)(=O)/C=C/c2ccccc2)CC1 | -23.6 | -2.1 | -2.8 | 3.6 | -9.1 | . | . | .
O=C(CNC(=O)N1CC(=O)Nc2ccccc21)Nc1ccc(F)c(Cl)c1 | -11.6 | -2.7 | 0.9 | -3.2 | -1.0 | . | . | .
COC(=O)c1cc(S(=O)(=O)NCCc2sccc2C)c[nH]1 | 11.1 | -4.2 | -1.3 | 6.6 | 15.9 | . | . | .
O=C(/C=C/c1cccc(Br)c1)NCC1CCCCC1 | 21.0 | 42.5* | -2.8 | -1.6 | -0.5 | 34.6 | -0.8 | -18.0
CNC(=O)c1sc(SC)cc1-c1ccc(Cl)cc1 | 6.7 | 50.3* | 1.8 | 2.0 | 11.2 | 37.4 | 1.5 | 5.3
CC(C)OCCCNC(=O)c1ccc(NC(=O)C2=CSCCO2)cc1 | 8.4 | -15.7 | -8.9 | 1.8 | -12.9 | . | . | .
NC(=O)Cn1c(=O)n(CCC(=O)NCCSCc2ccccc2)c(=O)c2ccccc21 | 9.9 | -3.2 | -1.8 | -3.9 | -4.5 | . | . | .
